According to ChEMBL document CHEMBL1148735, “4-Substituted trinems as broad spectrum beta-lactamase inhibitors: structure-based design, synthesis, and biological activity” (J Med Chem, 2007):

Experiments:
[1] = molecular target: T1, Beta-lactamase SHV-1 (Escherichia coli, UniProt P0AD63); assay: Inhibition of Escherichia coli SHV1
T1 sequence (P0AD63 whole entry): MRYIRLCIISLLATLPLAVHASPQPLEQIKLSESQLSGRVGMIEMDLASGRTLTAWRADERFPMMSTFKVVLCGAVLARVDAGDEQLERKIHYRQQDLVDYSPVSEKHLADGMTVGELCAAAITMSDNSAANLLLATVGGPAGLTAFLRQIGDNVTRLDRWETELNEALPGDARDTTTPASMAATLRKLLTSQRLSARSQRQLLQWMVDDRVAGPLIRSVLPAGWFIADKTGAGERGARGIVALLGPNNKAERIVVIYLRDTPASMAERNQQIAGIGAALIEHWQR
Summary of the method: (§1)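 Recombinant β-lactamase, expressed in the pET system without its signal peptide and carrying an N-terminal His6 tag, purified on Ni-NTA. Inhibitor made as a 50 mM DMSO stock, then diluted in 50 mM phosphate pH 7 with 10% DMSO final. Enzyme and inhibitor preincubated 10 min at 37 °C. Started with prewarmed nitrocefin; A490 read every 30 s for 10 min at 37 °C.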

[2] = molecular target: Beta-lactamase (Enterobacter cloacae, UniProt P05364); assay: Inhibition of Enterobacter cloacae AmpC
Beta-lactamase, sequence (P05364 whole entry): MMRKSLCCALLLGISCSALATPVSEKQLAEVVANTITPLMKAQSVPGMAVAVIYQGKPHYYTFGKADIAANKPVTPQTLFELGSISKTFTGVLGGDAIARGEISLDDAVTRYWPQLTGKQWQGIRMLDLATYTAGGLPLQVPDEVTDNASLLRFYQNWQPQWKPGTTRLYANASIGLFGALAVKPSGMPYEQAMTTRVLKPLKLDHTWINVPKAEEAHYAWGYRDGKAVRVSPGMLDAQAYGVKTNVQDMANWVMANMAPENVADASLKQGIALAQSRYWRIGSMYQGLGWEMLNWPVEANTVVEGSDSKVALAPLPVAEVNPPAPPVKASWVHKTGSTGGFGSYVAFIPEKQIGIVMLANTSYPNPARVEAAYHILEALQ

[3] = molecular target: Beta-lactamase TEM (Escherichia coli, UniProt P62593); assay: Inhibition of Escherichia coli TEM1; summary of the method: as §1
Beta-lactamase TEM, sequence (P62593 whole entry): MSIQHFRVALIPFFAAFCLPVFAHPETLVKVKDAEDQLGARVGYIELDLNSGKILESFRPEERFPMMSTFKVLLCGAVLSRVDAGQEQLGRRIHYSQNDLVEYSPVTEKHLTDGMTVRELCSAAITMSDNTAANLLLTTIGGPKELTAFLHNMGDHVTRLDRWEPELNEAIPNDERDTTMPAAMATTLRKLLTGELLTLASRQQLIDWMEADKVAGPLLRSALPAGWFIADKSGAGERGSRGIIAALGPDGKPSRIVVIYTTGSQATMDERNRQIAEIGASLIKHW

SMILES	IC50 [1]	IC50 [2]	IC50 [3]
C/C=C1/C(=O)N2C(C(=O)O)=C3[C@@H](OCC)CCC[C@@H]3[C@H]12	385 nM	229 nM	57 nM
C/C=C1/C(=O)N2C(C(=O)O)=C3[C@@H](OCCCC)CCC[C@@H]3[C@H]12	206 nM	720 nM	32 nM
C/C=C1/C(=O)N2C(C(=O)O)=C3[C@@H](CCC[C@H]3OCC)[C@H]12	284 nM	295 nM	22 nM
C/C=C1/C(=O)N2C(C(=O)O)=C3[C@@H](OCCF)CCC[C@@H]3[C@H]12	148 nM	1020 nM	21 nM
C/C=C1/C(=O)N2C(C(=O)O)=C3[C@@H](OC(C)C)CCC[C@@H]3[C@H]12	340 nM	341 nM	39 nM
C/C=C1/C(=O)N2C(C(=O)O)=C3[C@@H](CCC[C@H]3OCCCC)[C@H]12	219 nM	430 nM	12 nM
C/C=C1/C(=O)N2C(C(=O)O)=C3[C@@H](OCCC#N)CCC[C@@H]3[C@H]12	152 nM	209 nM	18 nM
